The list is not random: actives were taken first. Their share in the collection is about 2.3%.
Beta apoptosis: inhibitors of cytokine-induced beta cell apoptosis, primary screen, luminescence; INS-1E cytokine-induced death, ATP luminescence, 48 h; percent of positive-control rescue, neutral wells zero; 0.8% of 300,000 active; AID 435005, 2010; protection from apoptosis, % (test concentration not listed);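 active = Every replicate reaches about 75%, or at least half do and their mean reaches it too, limit read from the data; inconclusive = At least half of replicates reach the limit but their mean does not; inactive = Under half of replicates reach the limit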;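 also: higher means more ATP so stronger rescue from cytokine killing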
T cruzi inh: inhibitors of intracellular T. cruzi growth, primary screen, luminescence, NIH3T3 host cells | 1.4% of 300,000 active | AID 1885, 2009 | inhibition, % (test concentration not listed) | T. cruzi beta-gal in NIH3T3, 90 h;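 active = mean inhibition across valid replicates above about 55%, limit read from the data; inconclusive = mean below that limit but half or more replicates reach it; inactive = mean below it, under half of replicates reach it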;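 also: signal also drops with host cell toxicity which is not excluded here; higher percent means less beta-gal luminescence so fewer parasites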
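Assay system: NIH/3T3 fibroblasts plus reporter T. cruzi. Amount: NIH/3T3 cells, 5,000 per well. Buffer or medium: DMEM, 2% fetal bovine serum. Doses: compound pinned at 50 nL/well, DMSO. Schedule: ≥90 h infection period, 3 h prior cell attachment. Signal: luminescent β-galactosidase signal after 60 min lysis. Read-out: parasite load inhibition, %.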
A1 inh: caspase 3/7 activation in MEF A1-2A-BIM cells, primary screen, A1 inhibitor project, cell-based, luminescence, HTS | Caspase-Glo 3/7 luminescence, 3 h; percent of clofoctol response, vehicle zero | caspase activation, % (concentration not given with the values) | 0.066% of 330,000 active;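 active = over half of replicate activation scores above 10%, or exactly half above 10 with the replicate mean above 10; inconclusive = replicate mean below 10 yet half the replicates above 10; inactive = over half of replicates below 10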
KLF5 inhibitor: KLF5 expression inhibitors, primary screen, DLD-1 cells, luminescence. DLD-1 KLF5 promoter-luciferase reporter. inhibition, % at 5 µM. 0.23% of 290,000 active;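 active = inhibition above a per-plate limit of that plate's mean compound inhibition plus 3 SD, cut at about 60% in these data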;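 also: higher means less KLF5 promoter-driven luciferase light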
HIF activator: HIF pathway transcriptional activators, primary screen, cell-based, U2OS HRE-luciferase, luminescence. U2OS HRE-luciferase reporter; normalized: DMSO 0%, desferrioxamine 100%. activation, % at 7.5 µM (by protocol). 0.32% of 300,000 active;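 active = mean activation of at least 10% of the iron chelator positive control signal, with at least half of replicates also reaching 10%; inconclusive = mean and replicate majority disagree about reaching 10%; inactive = mean and most replicates under 10%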
Numbers stand for hits; i = inactive; ? = inconclusive; nt = no result given.

SMILES	Beta apoptosis	T cruzi inh	A1 inh	KLF5 inhibitor	HIF activator
Cn1ccnc1C(=O)c1cccc(Br)c1	i	i	i	i	i
CCOC(=O)/C(C#N)=C/C=C1\C=Cc2ccccc2N1CC	i	i	i	i	17.8
CCC(C)(C)n1nnnc1C(c1cccnc1)N1CCN(c2cccc(C(F)(F)F)c2)CC1 (centres undefined)	i	62	i	i	i
COCc1cc(CN2CCCC(CNC(=O)c3ccc(F)cc3)C2)ccc1OC (centres undefined)	i	81	i	i	i
CC(C)(CNC(=S)NCCc1ccccc1)CNC(=S)NCCc1ccccc1	nt	65	nt	i	i
CC(C)(C)CC(=O)NCCc1csc(-c2ccccc2)n1	i	61	i	i	i
O=C(NCc1ccncc1)Nc1cccc(Cl)c1	i	i	i	i	i
CCN(CC)C(=O)CSc1nc2c(sc(=S)n2-c2ccc(C)cc2C)c(=O)[nH]1	nt	i	i	i	i
COc1ccccc1NC(=O)C1CC(C(C)C)OC1=O (centres undefined)	i	i	i	nt	i
O=C(NCCc1ccccc1)c1cc2sccc2n1Cc1ccccc1	i	i	i	i	75
CC(C)(C)N1C(=O)[C@H]2[C@@H](c3ccc(Br)cc3)N3C(=O)N(c4cccc(Br)c4)C(=O)[C@@]3(Cc3ccccc3)[C@H]2C1=O	i	58	i	i	i
CCN(CC)S(=O)(=O)c1ccc(NN=C2CCN(C(C)C)CC2)c([N+](=O)[O-])c1	i	i	i	i	i
Cc1ccc(S(=O)(=O)c2c(N)n(/N=C/c3ccco3)c3nc4ccccc4nc23)cc1C	i	i	i	i	i
COc1ccc(-c2nn(-c3ccccc3)cc2/C=C/C(=O)OCC(=O)Nc2ccccc2C#N)cc1	i	i	24	i	i
COc1ccc(C(=O)NCC(=O)OCC(=O)NC2CCCCCC2)cc1OC	i	nt	i	nt	nt
CCCCN(C(=O)CSc1nnnn1C)C1CCS(=O)(=O)C1 (centres undefined)	i	nt	i	nt	nt
CNc1nc(NN)nc(Nc2ccccc2)n1	i	i	i	i	i
COCCN1C(=O)C(=O)/C(=C(/O)c2ccc(S(=O)(=O)N3CCOCC3)cc2)C1c1cccc(OC)c1 (centres undefined)	i	i	i	i	i
CN(C)CCCN(C(=O)c1ccc(S(=O)(=O)N(C)C2CCCCC2)cc1)c1nc2ccc(F)cc2s1	i	i	?	i	i
CC(=O)c1c(C)[nH]c(C(=O)OCc2cccc(Cl)c2)c1C	75	i	i	i	i
Fc1ccc2[nH]c3c(N4CCc5ccccc5C4)ncnc3c2c1	127	i	i	i	i
CC1=NN2C(=N)/C(=C\c3cc(C)n(Cc4ccccc4)c3C)C(=O)N=C2S1	i	i	i	i	54.7
COc1ccc(OC)c(NS(=O)(=O)c2ccc(SC)cc2)c1	i	i	i	i	i
CCOC(=O)Cc1csc(/N=C/c2c(O)n(-c3ccc(C)c(C)c3)c(=O)c3ccccc23)n1	i	i	22.2	i	i
Cc1ccc(S(=O)(=O)N(C)c2ccc3c(ncn3C)c2[N+](=O)[O-])cc1	i	i	i	nt	i
SMILES	Beta apoptosis	T cruzi inh	A1 inh	KLF5 inhibitor	HIF activator
CCN1CCN(C(=O)c2cc(-c3ccco3)nc3ccccc23)CC1	i	nt	i	nt	nt
CCOc1ccccc1CN1CCN(Cc2[nH]c3ccccc3c2C)CC1CCO (centres undefined)	i	66	i	i	i
C=CC[N+]1(CC=C)CCOCC1	i	i	8.6	i	i
COc1ccc(C(=O)C2CCN(C(=O)Nc3ccccc3C)CC2)cc1	i	i	i	i	i
CCOC(=O)C1=C(Nc2ccccc2)CC(C)(O)C(C(=O)OCC)C1c1ccccc1 (centres undefined)	i	76	i	i	i
Cc1ccc(C)c(NC(=O)CN(C)C(=O)c2ccc(-c3cccc(C(F)(F)F)c3)o2)c1	i	i	i	nt	i
COc1ccc(/C=N/NC(=O)CCSc2nc3ccccc3s2)cc1OC	i	i	i	i	i
COc1ccc(OC)c(NC(=O)CSc2nnc(-c3cccnc3)s2)c1	99	i	i	i	i
CC(C)(C)c1nc(SCC(=O)Nc2nc3c(s2)CCCC3)c2ccccc2n1	i	59.2	i	i	nt
COc1ccc(Cl)cc1C(Nc1cccnc1)c1ccc2cccnc2c1O (centres undefined)	nt	71.9	i	i	i
COc1cc(-c2nc(C(=O)NC3CCN(Cc4ccccc4)CC3)cc3c2[nH]c2ccccc23)cc(OC)c1OC	i	77	i	i	i
Cc1ccccc1Cn1c(O)c(N=NC(=S)Nc2ccccc2F)c2ccccc21	i	i	i	i	i
CCOc1cccc(C2C(C#N)=C(N)Oc3cc(C)[nH]c(=O)c32)c1OCC (centres undefined)	i	i	i	i	i
COc1ccc(C(C(=O)NC2CCCC2)N(C(=O)c2snc(-c3ccc(F)cc3)c2N)c2ccc(OC)cc2)cc1 (centres undefined)	i	60	i	i	i
CC(=O)c1c(C)[nH]c(C(=O)OCc2c(F)cccc2Cl)c1C	i	i	i	i	i
O=C(NCCc1csc(-c2ccccc2)n1)c1ccco1	i	i	i	i	i
CCOCCOC(=O)C1=C(C)NC2=C(C(=O)CC(c3cccs3)C2)C1c1ccsc1 (centres undefined)	i	i	i	i	i
S=C(Nc1ccc(Br)cc1)N1CCN(c2ccccn2)CC1	i	i	i	i	i
Cc1ccc(S(=O)(=O)/N=C2/C=C(Sc3ncn[nH]3)C(=O)c3ccccc32)cc1	97.8	nt	i	i	nt
Cc1c(Cl)ccc(S(=O)(=O)NCCCn2ccnc2)c1Cl	i	i	i	i	i
CC1=C/C(=N\NC(=S)NCc2ccccc2)CC1	i	69	i	i	i
CCc1ccc(OC)c(S(=O)(=O)NCc2cccs2)c1	i	nt	i	nt	nt
Cc1ccc(CNC(=O)CCC2CCCN(Cc3cc4ccccc4o3)C2)o1 (centres undefined)	i	56	i	i	i
C=CCn1c(O)c(N=NC(=S)Nc2cccc(OC)c2)c2ccccc21	i	59	i	i	i
CCOc1ccc(C(=O)Nc2c(C(=O)N3CCC(N4CCCCC4)CC3)oc3ccccc23)cc1	i	58	i	i	i
SMILES	Beta apoptosis	T cruzi inh	A1 inh	KLF5 inhibitor	HIF activator
O=C(CSc1nc2nn(-c3ccccc3)c(=O)c-2c2n1CCCCC2)c1ccc(OC(F)F)cc1	i	nt	i	nt	nt
COc1ccccc1C(=O)NC(=O)COC(=O)c1cc[n+]([O-])cc1	i	i	i	nt	i
S=C(NCCc1ccccc1)Nc1ccc(Nc2ccccc2)cc1	92	i	i	i	i
NC(=O)C1CCCN(C(=O)c2ccc(NC(=O)c3cccs3)cc2)C1 (centres undefined)	i	nt	i	nt	nt
Cc1ccc2c(C)nc(N/C(N)=N/S(=O)(=O)c3ccc([N+](=O)[O-])cc3)nc2c1	i	55	i	i	i
CCCCn1c(N)c(N(CC)C(=O)CCNC(=O)NC23CC4CC(CC(C4)C2)C3)c(=O)[nH]c1=O	i	i	i	i	i
O=c1c(Cl)c(Cl)cnn1Cc1ccccc1Cl	i	i	8.3	i	i

High-throughput results deposited in PubChem BioAssay by several laboratories.
